ChEMBL document CHEMBL1933044
Calls of active or inactive are those of the source. The rule behind the calls is not given here.

What was measured:
Trypanosoma brucei [1] = assay: Antitrypanosomal activity against bloodstream form of Trypanosoma brucei 427 after 48 hrs by hemocytometer analysis; type: functional, organism-based; settings: Trypanosoma brucei, 427, 48 h
Human respirovirus 3 = assay: Antiviral activity against Parainfluenza-3 virus assessed as inhibition of viral replication; type: functional, organism-based
Summary of the method: (§1)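 Cell culture virus assays. Inhibition of virus replication and compound cytotoxicity were scored by microscopic examination and confirmed by a colorimetric MTS cell viability assay. Selectivity index is the ratio of cytotoxic to antiviral concentration.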

Feline coronavirus = assay: Antiviral activity against Feline coronavirus assessed as inhibition of viral replication; type: functional, organism-based; summary of the method: as §1
[2] = Antagonist activity at NMDAR in rat cerebellar granule neurons assessed as inhibition of NMDA-induced calcium flux after 5 mins using FURA-2AM in presence of glycine; type: functional
Summary of the method: (§2)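 Primary cerebellar granule neuron cultures grown on poly-L-lysine-coated glass coverslips and used after 7-14 days in vitro. Intracellular calcium recorded in real time over 1200 s. Cells were stimulated with NMDA or glutamate (100 μM, with 10 μM glycine), then given increasing cumulative compound concentrations. Percent inhibition at each concentration was fitted by non-linear regression (variable slope). At least three experiments on three culture batches.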

Reovirus sp. = assay: Antiviral activity against Reovirus 1 assessed as inhibition of viral replication; type: functional, organism-based; summary of the method: as §1
Vaccinia virus = assay: Antiviral activity against Vaccinia virus assessed as inhibition of viral replication; type: functional, organism-based; settings: Orthopoxvirus vaccinia; summary of the method: as §1
Sindbis virus = assay: Antiviral activity against Sindbis virus assessed as inhibition of viral replication; type: functional, organism-based; summary of the method: as §1
Human alphaherpesvirus 1 = assay: Antiviral activity against HSV1 assessed as inhibition of viral replication; type: functional, organism-based; summary of the method: as §1
[3] = system: Respiratory syncytial virus; assay: Antiviral activity against RSV assessed as inhibition of viral replication; type: functional, organism-based; summary of the method: as §1
[4] = Antagonist activity at NMDAR in rat cerebellar granule neurons assessed as inhibition of glutamate-induced calcium flux after 5 mins using FURA-2AM in presence of glycine; type: functional; summary of the method: as §2
Coxsackievirus B4 = assay: Antiviral activity against Coxsackievirus B4 assessed as inhibition of viral replication; type: functional, organism-based; summary of the method: as §1
Human alphaherpesvirus 2 = assay: Antiviral activity against HSV2 assessed as inhibition of viral replication; type: functional, organism-based; summary of the method: as §1
[5] = target: Matrix protein 2 (Influenza A virus) (UniProt P06821); assay: Inhibition of Influenza A virus (A/Puerto Rico/8/1934(H1N1)) M2 channel expressed in Xenopus oocytes at 100 uM by two-electrode voltage clamp assay; type: cell-based; settings: Oocyte
Punta Toro virus = assay: Antiviral activity against Punta Toro virus assessed as inhibition of viral replication; type: functional, organism-based; summary of the method: as §1
Trypanosoma brucei [6] = assay: Ratio of compound IC90 to rimantadine IC90 for bloodstream form of Trypanosoma brucei 427; type: functional
H3N2 subtype = assay: Antiinfluenza activity against Influenza A virus (A/Hong Kong/7/1987(H3N2)) assessed as inhibition of viral replication; type: functional, organism-based; summary of the method: as §1
Influenza A virus = assay: Antiinfluenza activity against Influenza A virus (A/Puerto Rico/8/1934(H1N1)) assessed as inhibition of viral replication; type: functional, organism-based; summary of the method: as §1
Influenza B virus = assay: Antiinfluenza activity against Influenza B virus (B/Hong Kong/05/1972) assessed as inhibition of viral replication; type: functional; summary of the method: as §1
[7] = system: Vesicular stomatitis virus; assay: Antiviral activity against VSV in human HEL cells assessed as viability by MTS based microscopy; type: functional, organism-based; summary of the method: as §1
[8] = Selectivity index, ratio of cytotoxicity for HeLa cells to ratio of EC50 for Vesicular stomatitis virus; type: toxicity, cell-based; settings: human, read-out: Selectivity Index; summary of the method: as §1
[9] = system: Vesicular stomatitis virus; assay: Antiviral activity against VSV in HeLa cells assessed as inhibition of viral replication; type: functional, organism-based; summary of the method: as §1

Chain of Matrix protein 2 (Influenza A virus) (P06821 whole entry): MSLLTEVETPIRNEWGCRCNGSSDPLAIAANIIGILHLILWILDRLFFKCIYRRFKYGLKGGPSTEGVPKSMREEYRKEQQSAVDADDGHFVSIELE

Row | Structure (SMILES) | IC90 (Trypanosoma brucei [1]) | Activity (Human respirovirus 3) | Activity (Feline coronavirus) | IC50 [2] | Activity (Reovirus sp.) | Activity (Vaccinia virus) | IC50 (Trypanosoma brucei [1]) | Activity (Sindbis virus) | Activity (Human alphaherpesvirus 1) | Activity [3] | IC50 [4] | Activity (Coxsackievirus B4) | Activity (Human alphaherpesvirus 2) | inhibition [5] | Activity (Punta Toro virus) | other results
1 | CC12CC3CC(C)(C1)CC(N)(C3)C2 [MEMANTINE] | 21.4 µM | – | – | – | – | – | – | – | – | – | – | – | – | – | – | –
2 | CC12CC3CC(N)(CC(C1)c1ccccc13)C2 | 9.6 µM | inactive | inactive | 13.6 µM | inactive | inactive | 4.8 µM | inactive | inactive | inactive | 22 µM | inactive | inactive | inactive | inactive | –
3 | C#CCNC12CC3CC(C)(CC(C1)c1ccccc13)C2 | 3.14 µM | inactive | inactive | 27.5 µM | inactive | inactive | 1.99 µM | inactive | inactive | inactive | > 500 µM | inactive | inactive | – | inactive | Ratio (Trypanosoma brucei [6]): >4
4 | CN(Cc1ccccc1)C12CC3CC(C)(CC(C1)c1ccccc13)C2 | 10.8 µM | inactive | inactive | > 200 µM | inactive | inactive | 5.25 µM | inactive | inactive | inactive | > 500 µM | inactive | inactive | – | inactive | –
5 | CNC12CC3CC(C)(CC(C1)c1ccccc13)C2 | 6.66 µM | inactive | inactive | 19.4 µM | inactive | inactive | 4.46 µM | inactive | inactive | inactive | 455 µM | inactive | inactive | – | inactive | –
6 | CC12CC3CC(NCc4ccccc4)(CC(C1)c1ccccc13)C2 | 6.55 µM | inactive | inactive | > 200 µM | inactive | inactive | 3 µM | inactive | inactive | inactive | > 500 µM | inactive | inactive | inactive | inactive | Activity (H3N2 subtype): inactive; EC50 (Influenza A virus): 10 µM; Activity (Influenza B virus): inactive
7 | CC(N)C12CC3CC(CC(C3)C1)C2 (centres undefined) [RIMANTADINE] | 14 µM | – | – | – | – | – | – | – | – | – | – | – | – | – | – | –
8 | C#CCN(CC#C)C12CC3CC(C)(CC(C1)c1ccccc13)C2 | 21.6 µM | inactive | inactive | > 200 µM | inactive | inactive | 13.4 µM | inactive | inactive | inactive | > 500 µM | inactive | inactive | – | inactive | Activity [7]: inactive; selectivity ratio [8]: 25; EC50 [9]: 4 µM
9 | CC12CC3CC(N4CCCCC4)(CC(C1)c1ccccc13)C2 | – | inactive | inactive | 101 µM | inactive | inactive | – | inactive | inactive | inactive | > 500 µM | inactive | inactive | – | inactive | Activity [7]: inactive; EC50 [9]: 54 µM
10 | CN(C)C12CC3CC(C)(CC(C1)c1ccccc13)C2 | 3.14 µM | inactive | inactive | 11.8 µM | inactive | inactive | 1.99 µM | inactive | inactive | inactive | 87 µM | inactive | inactive | inactive | inactive | –
